Source: ChEMBL document CHEMBL1141306, “ES-242 derivatives and cycloheptapeptides from Cordyceps sp. strains BCC 16173 and BCC 16176” (J Nat Prod, 2007)
Non-standard residues stand in square brackets, D forms with d. Residues, ends and D or L forms follow the SMILES beside them. NMeY = CN[C@@H](Cc1ccc(O)cc1)C(=O)O; dNMeF = CN[C@H](Cc1ccccc1)C(=O)O; Sar = CNCC(=O)O

How the values were obtained:
[1] = system: Plasmodium falciparum; assay: Antimalarial activity against multidrug-resistant Plasmodium falciparum K1 at 10 ug/mL; format: functional
Procedure, shortened: (§1)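 Multidrug-resistant P. falciparum K1 cultures assayed by microculture radioisotope technique (Desjardins method). IC50 determined, and percent inhibition measured at a single concentration of 10 µg/mL.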

[2] = system: Plasmodium falciparum; assay: Antimalarial activity against multidrug-resistant Plasmodium falciparum K1; format: functional, organism-based; procedure, shortened: as §1
[3] = system: Vero; assay: Cytotoxicity against african green monkey Vero cells; format: cell-based; conditions: Chlorocebus sabaeus
Procedure, shortened: (§2)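 Colorimetric cytotoxicity assay on KB (oral epidermoid carcinoma), BC (breast cancer), NCI-H187 (small cell lung cancer) and Vero (African green monkey kidney fibroblast) cells. Values reported as IC50 (µM).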

[4] = system: KB; assay: Cytotoxicity against human KB cells; format: functional, cell-based; procedure, shortened: as §2
[5] = Cytotoxicity against human BC cells; format: functional, cell-based; procedure, shortened: as §2
[6] = system: NCI-H187; assay: Cytotoxicity against human NCI-H187 cells; format: functional, cell-based; procedure, shortened: as §2

For COc1cc(OC)c2c(O)c3c(c(-c4c5c(c(O)c6c(OC)cc(O)cc46)CO[C@@H](C)[C@H]5O)c2c1)[C@H](O)[C@H](C)OC3, the inhibition at 10 µg/mL [1] was under 50%.

COc1cc(OC)c2c(O)c3c(c(-c4c(O)cc(OC)c5c(O)c6c(cc45)[C@H](O)[C@H](C)OC6)c2c1)[C@H](O)[C@H](C)OC3 gave an IC50 [2] of 3.3 µM.

Work on COc1cc(OC)c2c(O)c3c(c(-c4c5c(c(O)c6c(OC)cc(OC)cc46)CO[C@@H](C)[C@H]5OC(C)=O)c2c1)[C@H](OC(C)=O)[C@H](C)OC3 yielded an IC50 [2] of 3.3 µM.

COc1cc(OC)c2c(O)c3c(c(-c4c5c(c(O)c6c(OC)cc(O)cc46)CO[C@@H](C)[C@H]5OC(C)=O)c2c1)[C@H](OC(C)=O)[C@H](C)OC3 showed an inhibition at 10 µg/mL [1] of under 50%.

Work on COc1cc(OC)c2c(O)c3c(c(-c4c5c(c(O)c6c(OC)cc(OC)cc46)CO[C@@H](C)[C@H]5O)c2c1)[C@H](O)[C@H](C)OC3 yielded an inhibition at 10 µg/mL [1] of under 50% and an IC50 [2] of 8.1 µM.

Compound COc1cc(OC)c2c(O)c3c(c(-c4c(OC)cc(OC)c5c(O)c6c(cc45)[C@H](O)[C@H](C)OC6)c2c1)[C@H](O)[C@H](C)OC3 has an inhibition at 10 µg/mL [1] of under 50% and an IC50 [2] of 12 µM.

Compound CC[C@H](C)[C@@H]1NC(=O)[C@H](Cc2ccc(O)cc2)N(C)C(=O)[C@H](Cc2ccccc2)NC(=O)CN(C)C(=O)[C@@H]2CCCN2C(=O)[C@@H](Cc2ccccc2)N(C)C(=O)[C@H](CC(C)C)NC1=O [CORDYHEPTAPEPTIDE A] (cyclo(F[NMeY]IL[dNMeF]P[Sar])) has an IC50 [2] of 3.8 µM, an IC50 [3] of 14 µM and an IC50 [4] of 0.78 µM. For the same compound, the IC50 [5] was 0.2 µM and the IC50 [6] was 0.18 µM.
